The values below come from the RNAGym collection of RNA variant scans (doi:10.1126/science.aae0568).

Fewer inactive variants are shown than the library holds.

B1: tRNA (parent)
chain: GUUCCGUUGGCGUAAUGGUAACGCGUCUCCCUCCUAAGGAGAAGACUGCGGGUUCGAGUCCCGUACGGAACG

Variants of B1 are the subject of the series. The series is described as follows: yeast fitness relative to wild type (ratio to wild type); higher = fitter; tRNA-Arg(CCU), competitive growth, 37 C, YPD. In a few lines: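 Gene amplicons from the start population and from each of six end populations were read by 100-nucleotide paired-end sequencing. Those end populations came from pooled Saccharomyces cerevisiae strains carrying tRNA-Arg(CCU) gene variants at the native locus, competed in YPD at 37°C for 24 hours. Fitness relative to wild type was worked out from changes in genotype frequencies. Genotypes needed ≥ 100 starting reads, and estimates < 0.5 were set to 0.5.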
Take U13C C31G: the yeast fitness stood at 0.933.
For U13A G25C, the yeast fitness stood at 1.04.
U13A G63A: the yeast fitness came to 0.853.
As for A14C A20C, the yeast fitness turned out to be 0.533.
As to U13A U28C C55U, the yeast fitness worked out at 0.741.
Under U13G C31A stands 0.833; under U13G G39C, 0.735; under U13G A65C A70G, 0.619.
Then A14C A20U G25C A43C C66U, with no more than 0.5; and U13G G58C G67C, with 0.603; and U13A U28G G50C A57U C62A, with 0.931.
Regarding U13C C29G C62U A69C, the yeast fitness amounted to 0.537.
U13C U19A A42C G50C: the yeast fitness stood at 0.619.
With U13C C33U, the yeast fitness was determined as 0.744.
Turning to U13C G50U, the yeast fitness is 0.81.
Under U13A G67C stands 0.945; under U13G U28A C30A, no more than 0.5; under U13C C27U G52A U53A C66U, no more than 0.5.
Take U13A U35C C46U C55G: the yeast fitness is no more than 0.5.
Then A14C A40U A43C, with 0.564; and U13C G23C C29G A43U G50A A65C, with no more than 0.5.
Under U13A U28A C31U G39A A57G stands no more than 0.5; under U13C G18C, 0.618.
Consider U13A G41A G68C, for which the yeast fitness stood at 0.504.
In the case of U13A U26G C27A G39C A42G G51C, the yeast fitness was no more than 0.5.
As for A14C A20G G23A C29U U35C C55G, the yeast fitness was no more than 0.5.
For the variant U13C C22U G38C G51A A57C, the yeast fitness was no more than 0.5.
On to U13G C27A, for which the yeast fitness is 0.628.
For U13A U32C G67A A70G, the yeast fitness worked out at 0.547.
With U13C U16G, the yeast fitness worked out at 0.865.
U13A G48C C55G: the yeast fitness came out at 0.554.
On to U13G A14U G17A, for which the yeast fitness is no more than 0.5.
U13A U53A: the yeast fitness came out at 0.59.
In the case of U13C A37C U53C, the yeast fitness was 0.599.
Then U13C C49A, with 0.795; and U13G C27U G44A A57U, with no more than 0.5.
Regarding A14C A15C A21U A57G, the yeast fitness was no more than 0.5.
As for U13G A36G G68C, the yeast fitness was no more than 0.5.
Then U13G C22G, with 0.809; and U13G C22U, with 0.972.
U13C C24G C30A U47C: the yeast fitness was no more than 0.5.
Then A14C A21C C46A, with 0.604; and U13C A14G C24G C49G A69G, with no more than 0.5; and U13G U28C, with 0.867.
As for U13G U28G, the yeast fitness is 0.59.
Turning to U13G C24G A36C A40U G48A, the yeast fitness came to 0.525.
Then U13C G48A, with 0.853.
Consider U13C A45C, for which the yeast fitness was 0.853.
For the variant U13C A45U, the yeast fitness was 0.929.
As for U13C C31A C55A, the yeast fitness came out at 0.565.
As to U13C A43U C66U, the yeast fitness is 0.705.
Consider U13C G18A A43U, for which the yeast fitness amounted to 0.627.
Turning to U13C U54A C60U, the yeast fitness was no more than 0.5.
For the variant U13C C27U C31A U35C C55G C66U A70C, the yeast fitness was no more than 0.5.
With U13G A20U U53C C62U, the yeast fitness was no more than 0.5.
Take A14C A21G: the yeast fitness is 0.713.
For A14C A21C, the yeast fitness worked out at 0.609.
Turning to U13A C66U G68C, the yeast fitness is 0.51.
With U13A G23C C49A U64G, the yeast fitness is no more than 0.5.
As for U13C C61U, the yeast fitness is 0.928.
Regarding A14C A40G, the yeast fitness turned out to be 0.596.
Take A14C A40U: the yeast fitness was 0.587.
Turning to U13C C31G A40C A42G G51A, the yeast fitness came out at 0.578.
Under A14C A42C C49A A70U stands 0.588; under U13G C24G G51A, no more than 0.5; under U13G A20U A65C, 0.594.
For U13A G18C A36G G41C C55U, the yeast fitness turned out to be 0.55.
On to U13C A36U C62U G63C A70C, for which the yeast fitness is no more than 0.5.
Consider U13C G41C, for which the yeast fitness was found to be 0.761.
Under A14C A36G A69C stands no more than 0.5; under U13G A45C G48A, 0.898; under U13C A14G C24G G52A C55G A69U, no more than 0.5.
Take U13C A15G: the yeast fitness stood at 0.903.
As for U13G G48A, the yeast fitness stood at 0.986.
Under U13C C33U A45G G50A C66A G68A A70U stands no more than 0.5; under U13C A21C C55U A69C, no more than 0.5.
Under U13C U47C C62U stands 0.715.
On to U13C G51C C66A, for which the yeast fitness was no more than 0.5.
Consider U13C A65G, for which the yeast fitness was 0.956.
Turning to A14C A20C C34A A42U, the yeast fitness is no more than 0.5.
Under U13C A57U C62U stands no more than 0.5.
U13C U16A A57U: the yeast fitness is no more than 0.5.
Regarding U13A U28A C30G C46U G56C, the yeast fitness was no more than 0.5.
Consider U13C A14U U32C, for which the yeast fitness came out at 0.53.
On to A14C A40C G68A, for which the yeast fitness is no more than 0.5.
Consider U13G A21U C22G U35A A65G, for which the yeast fitness is no more than 0.5.
Turning to U13C C27G, the yeast fitness amounted to 0.544.
For the variant U13G U32A C46U, the yeast fitness amounted to 0.577.
Consider U13A U28A U47G, for which the yeast fitness was determined as 0.528.
Regarding U13C C55G, the yeast fitness was 0.645.
Take U13C U53A: the yeast fitness came to 0.674.
Take U13C U53C: the yeast fitness came to 0.727.
For U13A U28A G63A G67A, the yeast fitness is no more than 0.5.
Under U13C C22G G68U stands no more than 0.5; under U13C C22G G68C, 0.542; under U13C A14U C31G G50A A65C, 0.531.
Then U13C C46U, with 0.886.
Regarding U13C A14G, the yeast fitness came out at 0.704.
With U13C A14C A45U C66U, the yeast fitness was no more than 0.5.
As for A14C A36G C62U, the yeast fitness is no more than 0.5.
Consider A14C A36G C62A, for which the yeast fitness is no more than 0.5.
Under U13C G44C G58A G68A stands 0.572; under U13C A21C G50A, 0.509; under U13G U35G A40G, 0.676.
For U13C G41C A70C, the yeast fitness was determined as 0.566.
Take A14C A15G A42G: the yeast fitness worked out at 0.738.
Under U13C C24G G67C stands no more than 0.5.
Then U13C G58C, with 0.922; and U13C G58A, with 0.891.
For the variant U13C C27G A36G U54G, the yeast fitness was no more than 0.5.
As for U13A G18C A36G G41C G67A, the yeast fitness is no more than 0.5.
As to U13A G56A, the yeast fitness turned out to be 0.927.
As for U13A G23C C27G U53C C61A G68A, the yeast fitness was 0.584.
Under U13A G18A stands 0.705.
As for U13C C24G U26A C55G C66A, the yeast fitness was determined as 0.561.
Then U13G A21U C22G U26C U35A A65G A70C, with no more than 0.5; and U13C C22G C24U A37C G51C C55U A69C A70U, with no more than 0.5; and U13C G52A C55G A69U, with no more than 0.5.
In the case of U13C G18C G52C G56A, the yeast fitness is no more than 0.5.
As to U13G U26A, the yeast fitness was 0.987.
Consider U13C G44A C49U, for which the yeast fitness came to 0.799.
U13C A14G A45G: the yeast fitness is no more than 0.5.
Under U13A C66U stands 0.857; under A14C A15U G17A C27U U32C U35G, no more than 0.5; under U13C A20G C49A U59C C62U A65U A70C, 0.53.
Under U13G C31A U54C A57U stands no more than 0.5.
Under U13G C31U U35A stands 0.51.
On to U13C U28A C62U C66A, for which the yeast fitness was no more than 0.5.
U13A G58A: the yeast fitness amounted to 1.06.
With U13G A40U C62A, the yeast fitness was 0.52.
Take U13C C22G C27A G51C: the yeast fitness is no more than 0.5.
In the case of U13C A15C C22U C34A C66A, the yeast fitness was no more than 0.5.
On to U13G C24A C46G G52A, for which the yeast fitness was no more than 0.5.
Turning to U13G C22U C31A, the yeast fitness was 0.552.
As for U13C G38C, the yeast fitness amounted to 0.644.
Take A14C A40C U64C: the yeast fitness was determined as 0.622.
Under U13G U54C G56A stands 0.563.
In the case of U13C C22G, the yeast fitness was determined as 0.709.
As to U13C C22A, the yeast fitness came out at 0.791.
Regarding U13C A40U C62A, the yeast fitness is 0.557.
In the case of U13C A15G A21G U47G A65C, the yeast fitness was no more than 0.5.
On to U13C C31U U47G, for which the yeast fitness is 0.562.
Consider U13A G23A A36C G38A C61G, for which the yeast fitness is no more than 0.5.
As for A14C A36U G38A A65C, the yeast fitness is no more than 0.5.
On to U13C C27G U35G C49G A57C, for which the yeast fitness is no more than 0.5.
Turning to A14C A37C U54C, the yeast fitness was no more than 0.5.
Then U13G C22G G63C G67A, with no more than 0.5.
As for U13G G63C, the yeast fitness was 0.696.
On to U13A U16A C24G C33G, for which the yeast fitness is no more than 0.5.
Regarding U13G C61U A70G, the yeast fitness turned out to be 0.618.
As for U13C C24G C49G, the yeast fitness is no more than 0.5.
On to U13C G17A A43U, for which the yeast fitness was 0.523.
U13G U16C A42U G44A C49A: the yeast fitness was no more than 0.5.
With U13C C27U A69U A70C, the yeast fitness was no more than 0.5.
Take U13G C27A C30A A57C: the yeast fitness was no more than 0.5.
U13A G23A A36C G38A C60G C62G: the yeast fitness was determined as 0.557.
Turning to U13C A20C C22U C60G, the yeast fitness was no more than 0.5.
For U13A G23C C27G C61A C62U, the yeast fitness was no more than 0.5.
Then U13G U28A C49A C55U C60U C61U, with no more than 0.5; and U13C A36C C66U, with no more than 0.5; and U13G U26G G52A, with no more than 0.5.
As to U13C G23C A36C G39A, the yeast fitness was found to be 0.611.
Regarding U13C A15U G23A C33A A42G G56A, the yeast fitness was no more than 0.5.
Regarding U13G A20U A69U, the yeast fitness worked out at 0.708.
Take U13A U47C A69U: the yeast fitness came to 0.743.
Regarding U13C U28G U54A C62A, the yeast fitness came out at 0.624.
Consider U13G A42G, for which the yeast fitness was determined as 0.733.
